# In PMC8892239 (EFSA Journal, 2022):
# Like-named read-outs stand apart in the source and are kept apart here.
# What was measured:
# [1] = system: Brassica napus (oilseed rape); test: Seedling emergence and seedling growth test, OECD 208; assay type: in vivo; settings: 21 days
# Summary of the method: (§1)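 Soil was spiked with the test compound; measured concentrations were checked against nominal. From 50% emergence in controls, emergence, survival and visible phytotoxicity were recorded weekly for 21 days. At the end, emergence, survival, shoot fresh weight and visible damage were recorded. Effect concentrations were derived from dose–response curves.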
# [2] = Risk characterisation
# Summary of the method: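 For each compartment, a PNEC was derived by dividing the NOEC (or EC10 where indicated) by an assessment factor. Risk was expressed as the PEC/PNEC ratio.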
# [3] = Metabolism of 14C-EQ in liver slices; assay type: in vitro ADME, rat, laying hen and goat; settings: 10 and 100 µM, 37°C, 2 h
# [4] = Metabolism of 14C-EQ in liver microsomes; assay type: in vitro ADME, rat, laying hen and goat; settings: 10 and 100 µM, 37°C, 2 h
# Summary of the method: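 Liver microsomes were used. Hen (Isa-Warren) and goat (Deutsche Edelziege/Burenziege) microsomes were prepared in-house; rat microsomes were commercial. Incubation was with ring-¹⁴C(U)-labelled test compound at 10 and 100 µM, 37°C, 2 h.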
# [5] = Stability of EQ in a vitamin/mineral premixture; assay type: physicochemical; settings: premixture with 5% EQ
# [6] = Residues of EQ and EQDM in fish flesh; assay type: in vivo; settings: Atlantic salmon, oral, 50 mg EQ/kg feed
# Summary of the method: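 Flesh was sampled from 15 fish per group after 90 days of feeding. The parent compound and its dimer were quantified by HPLC with fluorescence detection.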
# [7] = Oxygen bomb method, feed for chickens for fattening; settings: for induction period: basal feed 7 h
# [8] = system: male BALB/c mice; test: Subchronic; assay type: in vivo, mouse; settings: EQ 5,000 mg/kg feed, after 10 days, mice refused their feed
# Summary of the method: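 Groups of 10 BALB/c mice were fed the dimer for 90 days. Nominal levels were 0, 0.1, 1, 100, 1,000, 3,000 and 5,000 mg/kg feed, equal to 0, 0.015, 0.081, 10, 99, 286 and 518 mg/kg bw per day. A parent-compound group started at 5,000 mg/kg feed, was reduced to 1,000 mg/kg feed and was later excluded. BMD modelling used a 10% (or 20%) benchmark response.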
# [9] = Residues of EQ and metabolites/TPs in laying hen tissues and eggs; assay type: in vivo, laying hens; settings: liquid egg, control (0 mg EQ/kg feed); LOQ 2 µg/kg whole egg
# Summary of the method: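 Liver, kidney, muscle and skin/fat were taken from eight hens per group after 56 days of feeding. Twelve eggs per treatment were collected: four per day on three consecutive days at the end of the study. EQ, EQDM, EQI, DHEQ, DEQ and metabolites A–C were measured. LOQs: EQ 0.5 (muscle) to 2 (other tissues) µg/kg; EQDM 0.5–1 µg/kg; EQI 1.5 µg/kg; DHEQ 0.5 µg/kg; whole egg 2 µg/kg per analyte.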
# [10] = system: Daphnia magna; test: 21-day semi-static reproduction test; assay type: in vivo
# [11] = system: terrestrial plants; test: Seedling emergence and seedling growth test, OECD 208, three plant species; assay type: in vivo, Avena sativa, Brassica napus, Pisum sativum
# Summary of the method: as §1
# [12] = system: Pisum sativum (pea); test: Seedling emergence and seedling growth test, OECD 208; assay type: in vivo; settings: 21 days
# Summary of the method: as §1
# [13] = system: Pacific oyster Crassostrea gigas; test: 24-h embryo-larval developmental test; assay type: in vivo; settings: initially measured concentrations
# [14] = system: weaned piglets; test: Tolerance study in weaned piglets; assay type: in vivo
# Summary of the method: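 128 piglets (Pietrain × crossbred, both sexes) entered the study at 28 days old and 8.1 kg. They were housed four per pen (two males, two females) in 32 pens and acclimatised for 6 days. Four mash diets were fed: 0, 50, 150 or 300 mg/kg feed, with eight replicate pens per diet.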
# [15] = system: Avena sativa (oat); test: Seedling emergence and seedling growth test, OECD 208; assay type: in vivo
# Summary of the method: as §1
# [16] = Adsorption coefficient; assay type: physicochemical
# Summary of the method: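 Koc estimated under GLP per OECD 121 from the HPLC retention time of the test compound. Runs were done at pH 6.5 and at pH 2.5 because the compound ionises at soil-relevant pH.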
# [17] = Assessment of secondary poisoning
# [18] = ref EFSA FEEDAP Panel, 2015; cited from earlier work
smiles,measurement,setting,value
"CCOc1ccc2c(c1)C(C)=CC(C)(C)N2 [EQ, 6‐ethoxy‐1,2‐dihydro‐2,2,4‐trimethylquinoline]","EC50, shoot fresh weight",[1],155.6 mg/kg
same,"PEC/PNEC, fish farmed in land-based systems",[2],0.10
same,"PEC/PNEC, freshwater sediment",[2],0.02
same,"PEC/PNEC, marine sediment",[2],"1,550"
same,"PEC/PNEC, terrestrial compartment (earthworm)",[2],0.03
same,"PNEC, freshwater sediment",[2]; AF 10,"12,500 μg/kg"
same,"PNEC, terrestrial compartment (earthworm)",[2]; AF 10,"17,100 μg/kg"
same,"PNEC, freshwater compartment",[2]; AF 50,1.2 µg/L
same,"PEC/PNEC, freshwater compartment",[2]; EQ used in terrestrial animals,5
same,"PNECsed, marine sediment","[2]; equilibrium partitioning approach, AF 1,000",70.8 µg/kg
same,extent of metabolism,[3],metabolised extensively
same,number of metabolites identified,[3]; irrespective of origin,17
same,extent of metabolism,[4],metabolised extensively
same,number of metabolites identified,[4]; irrespective of origin,18
same,EQ disappeared,"[5]; 90 days at 25°C, 60% RH",About 50%
same,time to a similar (about 50%) decline of EQ,[5]; at 40°C,8 days
same,concentration at 90 days,[6],40 ng/g
same,induction period,[7]; 25 mg ethoxyquin/kg feed,7.6 h
same,protection factor,[7]; 50 mg ethoxyquin/kg feed,1.46
same,induction period,[7]; 50 mg ethoxyquin/kg feed,9.9 h
same,loss of initial body weight,[8],11%
same,residue in eggs,[9],˂ LOQ^( ^d ^)
same,EC10,[10]; as used in risk characterisation,0.06 µg/mL
same,21-day EC10 (number of offspring per introduced and survived parent),"[10]; nominal concentrations, 95% confidence interval 46.9–76.0",0.0597 µg/mL
same,concentration with statistically significant effects on shoot fresh weight,[11]; all species tested,111 mg test item/kg soil DW
same,EC10,"[11]; lowest calculated, 21 days",55.8 mg test item/kg soil DW
same,lowest calculated EC50,"[11]; shoot fresh weight, 21 days",155 mg test item/kg soil DW
same,"EC50, shoot fresh weight",[12],181.3 mg/kg
same,24-h NOEC (development),[13],2.9 mg/L
same,zootechnical parameters,"[14]; 50, 150 or 300 mg/kg feed, 42 days",not different from those of the control group
same,margin of safety,[14]; maximum use level 50 mg ethoxyquin/kg feed,at least six
same,"EC50, shoot fresh weight",[15]; 21 days,242.2 mg/kg
same,effects on seedling emergence and survival of emerged seedlings,"[15]; up to 1,000 mg test item/kg soil DW",No adverse effects
same,Koc (used for Phase II exposure assessment),[16],331 L/kg
same,Log Koc,[16]; pH 2.5,1.55
same,estimated Koc,[16]; pH 2.5,35
same,Log Koc,[16]; pH 6.5,2.52
same,estimated Koc,[16]; pH 6.5,331
same,PECfish/PNECoral,[17],1
same,NECoral,"[17]; from NOEC 80 mg/kg feed, assessment factor of 90",0.89 mg/kg
same,PECfish/PNECoral,[17]; listed as Ethoxyquin,1.0
same,conclusion on toxicological profile,[18],"not genotoxic, carcinogenic, and does not cause developmental toxicity in the offspring"
